The source of these data is ChEMBL document CHEMBL1124296, “Molecular basis for bleomycin amplification: conformational and stereoelectronic effects in unfused amplifiers” (J Med Chem, 1988).

This experiment concerns Calf thymus DNA. Description: Binding constant to DNA measured spectrophotometrically. It counts as nucleic-acid assay. The note with it: Bos taurus. In short, it runs like this: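 Calf thymus DNA, stripped of residual protein and dialyzed into PIPES 00 buffer (0.01 M PIPES, 0.001 M EDTA, NaOH to pH 7.00, [Na⁺] 0.019 M). DNA-P concentration was read at 260 nm with ε 6600 M⁻¹ cm⁻¹. Equilibrium binding constants were obtained spectrophotometrically by an earlier-reported procedure.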
As to `CSc1nc(NCCN(C)C)cc(-c2cccs2)n1`, the K was 6800 M⁻¹.
Then `CN(C)CCSc1nccc(-c2ccccc2)n1`, with 8600 M⁻¹; and `Cc1cc(-c2cccs2)nc(SCCN(C)C)n1`, with 24800 M⁻¹.
The result for `CN(C)CCSc1nccc(-c2ccco2)n1` reads 3500 M⁻¹.
The compound `CN(C)CCSc1nccc(-c2cccn2C)n1` gave a K of 10100 M⁻¹.
Then `CN(C)CCNc1nccc(-c2nccs2)n1`, with 3900 M⁻¹.
In the case of `Cc1ccnc(-c2cc(COCCN(C)C)ccn2)c1`, the K came out at 3000 M⁻¹.
Then `CN(C)CCOc1cccc(-c2ccccc2)c1`, with 3000 M⁻¹; and `CN(C)CCSc1nccc(-c2nccs2)n1`, with 9250 M⁻¹.
The result for `Cc1cnc(SCCN(C)C)nc1-c1cccs1` reads 48000 M⁻¹.
The result for `CN(C)CCSc1nccc(-c2cccs2)n1` reads 18700 M⁻¹; that for `CN(C)CCOc1ccccc1-c1ccccc1`, 3000 M⁻¹.
For the compound `CSc1cc(-c2cccs2)nc(NCCN(C)C)n1`, the K came out at 13700 M⁻¹.
The result for `CN(C)CCOc1ccc(-c2ccccc2)cc1` reads 3000 M⁻¹; that for `CN(C)CCNc1nccc(-c2cccs2)n1`, 4400 M⁻¹; that for `CN(C)CCOc1nccc(-c2cccs2)n1`, 3400 M⁻¹.
